Measurements published in ChEMBL document CHEMBL1140759, “Synthesis, anti-Toxoplasma gondii and antimicrobial activities of benzaldehyde 4-phenyl-3-thiosemicarbazones and 2-[(phenylmethylene)hydrazono]-4-oxo-3-phenyl-5-thiazolidineacetic acids” (Bioorg Med Chem, 2008).

Key:
[1] = tested on: Saccharomyces cerevisiae; experiment: Antimicrobial activity against Saccharomyces cerevisiae at 300 ug/disc; type: functional; details: read-out: IZ
How it was run: (§1)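 Disc diffusion on agar plates inoculated with a standardized microbial suspension, with paper discs carrying known compound amounts. DMSO-only discs served as negative controls, and chloramphenicol, rifampicin (bacteria) or nistatin (fungi) as references. The read-out is the mean inhibition zone diameter in mm. Each run was done three times and repeated if results differed.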

[2] = tested on: Mycobacterium tuberculosis; experiment: Antimicrobial activity against Mycobacterium tuberculosis at 300 ug/disc; type: functional; details: read-out: IZ
How it was run: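 Agar disc diffusion: paper discs loaded with compound placed on agar plates seeded with a standardised microbial suspension. DMSO-only discs served as negative control. Chloramphenicol and rifampicin (bacteria) or nistatin (fungi) gave reference zones. Read-out was mean zone of inhibition diameter (mm). Each experiment was run three times and repeated if results differed.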

[3] = tested on: Vero; experiment: Inhibition of uninfected african green monkey Vero cells; type: cell-based; details: Chlorocebus sabaeus
[4] = tested on: Toxoplasma gondii; experiment: Inhibition of intracellular parasite Toxoplasma gondii; type: functional, organism-based
How it was run: (§2)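 Infected Vero cultures were exposed to compound at 0.01–30 mM for 24 h, in triplicate per assay. IC50 for infected cells and intracellular parasites was derived by non-linear regression, using trypan blue exclusion.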

[5] = tested on: Bacillus subtilis; experiment: Antimicrobial activity against Bacillus subtilis at 300 ug/disc; type: functional; details: read-out: IZ; how it was run: as §1
[6] = tested on: Enterococcus faecalis; experiment: Antimicrobial activity against Streptococcus faecalis at 300 ug/disc; type: functional; details: read-out: IZ; how it was run: as §1
[7] = tested on: Mycolicibacterium smegmatis; experiment: Antimicrobial activity against Mycobacterium smegmatis at 300 ug/disc; type: functional; details: read-out: IZ; how it was run: as §1
[8] = tested on: Candida; experiment: Antimicrobial activity against Candida sp. IMUR4249 at 300 ug/disc; type: functional; details: read-out: IZ; how it was run: as §1
[9] = tested on: Toxoplasma gondii; experiment: Inhibition of Toxoplasma gondii infected in african green monkey Vero cells; type: functional, organism-based; how it was run: as §2
[10] = tested on: Candida; experiment: Antimicrobial activity against Candida sp. IMUR1224 at 300 ug/disc; type: functional; details: read-out: IZ; how it was run: as §1
[11] = tested on: Escherichia coli; experiment: Antimicrobial activity against Escherichia coli at 300 ug/disc; type: functional; details: read-out: IZ; how it was run: as §1
[12] = tested on: Toxoplasma gondii; experiment: Antiparasitic activity against Toxoplasma gondii infected african green monkey Vero cells at 2 mM assessed as infected cells; type: functional
How it was run: (§3)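 Vero cells were infected with RH-strain tachyzoites (5:1 parasite:cell) for 1 h, washed with PBS, and grown 24 h at 37 °C in medium 199 with 5% FCS. Compound was then added for 24 h. Cells were fixed with Bouin's, stained with Giemsa, and at least 400 cells were counted by light microscopy for the percentage infected. Hydroxyurea and sulfadiazine served as references.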

[13] = tested on: Toxoplasma gondii; experiment: Antiparasitic activity against Toxoplasma gondii infected african green monkey Vero cells at 8 mM assessed as infected cells; type: functional; how it was run: as §3
[14] = tested on: Candida; experiment: Antimicrobial activity against Candida sp. IMUR720 at 300 ug/disc; type: functional; details: read-out: IZ; how it was run: as §1
[15] = tested on: Micrococcus luteus; experiment: Antimicrobial activity against Micrococcus luteus at 300 ug/disc; type: functional; details: read-out: IZ; how it was run: as §1
[16] = tested on: Staphylococcus aureus; experiment: Antimicrobial activity against Staphylococcus aureus at 300 ug/disc; type: functional; details: read-out: IZ; how it was run: as §1
[17] = tested on: Toxoplasma gondii; experiment: Antiparasitic activity against Toxoplasma gondii infected african green monkey Vero cells at 20 mM assessed as infected cells; type: functional; how it was run: as §3
[18] = tested on: Mycolicibacterium phlei; experiment: Antimicrobial activity against Mycobacterium phlei at 300 ug/disc; type: functional; details: read-out: IZ; how it was run: as §1
[19] = tested on: Klebsiella pneumoniae; experiment: Antimicrobial activity against Klebsiella pneumoniae at 300 ug/disc; type: functional; details: read-out: IZ; how it was run: as §1
[20] = tested on: Toxoplasma gondii; experiment: Antiparasitic activity against Toxoplasma gondii infected african green monkey Vero cells at 0.1 mM assessed as infected cells; type: functional; how it was run: as §3
[21] = tested on: Candida albicans; experiment: Antimicrobial activity against Candida albicans at 300 ug/disc; type: functional; details: read-out: IZ; how it was run: as §1
[22] = tested on: Toxoplasma gondii; experiment: Antiparasitic activity against Toxoplasma gondii infected african green monkey Vero cells at 5 mM assessed as infected cells; type: functional; how it was run: as §3

SMILES	zone of inhibition at 300 µg/disc [1] [mm]	zone of inhibition at 300 µg/disc [2] [mm]	IC50 [3] [µM]	IC50 [4] [µM]	zone of inhibition at 300 µg/disc [5] [mm]	zone of inhibition at 300 µg/disc [6] [mm]	zone of inhibition at 300 µg/disc [7] [mm]	zone of inhibition at 300 µg/disc [8] [mm]	IC50 [9] [µM]	zone of inhibition at 300 µg/disc [10] [mm]	zone of inhibition at 300 µg/disc [11] [mm]	Activity [12] [%]	Activity [13] [%]	zone of inhibition at 300 µg/disc [14] [mm]	zone of inhibition at 300 µg/disc [15] [mm]	zone of inhibition at 300 µg/disc [16] [mm]	Activity [17] [%]	zone of inhibition at 300 µg/disc [18] [mm]	zone of inhibition at 300 µg/disc [19] [mm]	Activity [20] [%]	also measured
O=C(O)CC1S/C(=N\N=C\c2cccc(Cl)c2)N(c2ccccc2)C1=O (stereo not drawn)	< 7	< 7	10000	2000	< 7	12	< 7	11	3000	< 7	< 7	34.8	0	< 7	16	< 7	0	< 7	< 7	53.74	zone of inhibition at 300 µg/disc [21]: < 7 mm; Activity [22]: 33.5%
O=C(O)CC1S/C(=N\N=C\c2ccccc2)N(c2ccccc2)C1=O (stereo not drawn)	< 7	14	5000	1000	15	12	9	< 7	4000	< 7	< 7	48.5	0	< 7	20	< 7	0	7	< 7	69.7	zone of inhibition at 300 µg/disc [21]: 8 mm; Activity [22]: 14.6%
COc1cc(/C=N/N=C2\SC(CC(=O)O)C(=O)N2c2ccccc2)cc(OC)c1OC (stereo not drawn)	< 7	< 7	2000	500	19	< 7	< 7	15	1000	< 7	< 7	14.33	7.2	< 7	25	< 7	0	< 7	< 7	55.57	zone of inhibition at 300 µg/disc [21]: 10 mm; Activity [22]: 15.63%
Cc1cccc(/C=N/N=C2\SC(CC(=O)O)C(=O)N2c2ccccc2)c1 (stereo not drawn)	< 7	< 7	9000	500	< 7	11	< 7	< 7	1000	< 7	< 7	15.54	10.13	< 7	22	< 7	0	< 7	< 7	66	zone of inhibition at 300 µg/disc [21]: 9 mm; Activity [22]: 16.19%
